Data on four molecules can be found in paper PMC11929782 (Scientific Reports, 2025).

A word on the Kd: it is the concentration at which binding is half-saturated. The low end stands for higher affinity, the high end for lower affinity.

Ends that are not written are not given here. A value given as a limit tells only on which side of the number the result lay.

For one series, the system named is RAW264.7 cells. Description: Cytotoxicity, CCK-8 assay. Format: cell-based, murine. The conditions noted are these: RAW264.7, normal and IL17RA-deficient cells, varying concentrations, 24 h. The essentials:
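RAW264.7 cells were cultured in RPMI1640 (0.05 mM β-mercaptoethanol, 10% FBS) and polarized to M1 with 1 µg/ml LPS plus 20 ng/ml IFNγ for 24 h. IL17RA was knocked down by siRNA transfection, with cells harvested at 48 h. Normal and knockdown cells (1 × 10⁴ cells/ml) were treated 24 h with varied test compound concentrations. CCK-8 was added for 4 h, then absorbance read at 450 nm. Mean ± SEM, ≥3 independent experiments.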
For orientation: Tetrazolium dyes change colour on reduction, which living cells bring about.

A further series concerns THP-1 cells. In words: Cytotoxicity, CCK-8 assay. The conditions noted are these: THP-1, normal and IL17RA-deficient cells, varying concentrations, 24 h. Format: cell-based, human. An outline of the steps: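 THP-1 cells were cultured in RPMI1640 (0.05 mM β-mercaptoethanol, 10% FBS). They were made into M1 macrophages with 100 ng/ml PMA for 120 h, then 1 µg/ml LPS plus 20 ng/ml IFNγ for 24 h. IL17RA was knocked down by siRNA, with cells harvested at 48 h. Normal and knockdown cells (1 × 10⁴ cells/ml) received test compound at varied concentrations for 24 h. CCK-8 for 4 h; A450. Mean ± SEM, ≥3 independent experiments.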

Another series deals with T1, IL17RC (Homo sapiens, UniProt Q8NAC3).
T1 sequence (Q8NAC3 21-791): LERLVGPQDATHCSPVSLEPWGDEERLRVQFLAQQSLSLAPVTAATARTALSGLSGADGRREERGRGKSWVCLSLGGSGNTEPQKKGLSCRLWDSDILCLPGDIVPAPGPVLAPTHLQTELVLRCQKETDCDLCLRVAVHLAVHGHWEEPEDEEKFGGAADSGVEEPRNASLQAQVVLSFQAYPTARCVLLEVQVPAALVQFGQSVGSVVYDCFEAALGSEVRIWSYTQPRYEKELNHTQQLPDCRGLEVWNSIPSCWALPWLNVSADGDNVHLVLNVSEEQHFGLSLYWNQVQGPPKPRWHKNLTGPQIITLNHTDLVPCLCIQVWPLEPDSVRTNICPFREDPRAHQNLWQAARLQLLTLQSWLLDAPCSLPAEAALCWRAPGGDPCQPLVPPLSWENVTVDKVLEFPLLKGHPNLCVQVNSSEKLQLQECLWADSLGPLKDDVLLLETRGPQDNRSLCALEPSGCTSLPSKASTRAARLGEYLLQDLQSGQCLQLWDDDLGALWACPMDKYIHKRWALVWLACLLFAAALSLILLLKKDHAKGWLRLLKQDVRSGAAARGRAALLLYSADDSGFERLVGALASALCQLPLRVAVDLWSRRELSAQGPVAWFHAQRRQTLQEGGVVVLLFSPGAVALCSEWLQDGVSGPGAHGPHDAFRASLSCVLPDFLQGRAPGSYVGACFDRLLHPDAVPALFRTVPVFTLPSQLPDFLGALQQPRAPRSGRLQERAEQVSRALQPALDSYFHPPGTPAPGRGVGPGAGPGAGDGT
Description: ELISA binding assay, IL17RC. The conditions noted are these: read at 450 nm.

Another series deals with T2, IL17F (Homo sapiens, UniProt Q96PD4).
T2 sequence (Q96PD4 31-163): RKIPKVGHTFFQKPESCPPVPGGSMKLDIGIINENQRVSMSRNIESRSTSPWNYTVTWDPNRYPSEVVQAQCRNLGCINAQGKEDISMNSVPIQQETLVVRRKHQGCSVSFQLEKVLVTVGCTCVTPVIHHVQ
Description: ELISA binding assay, IL17F. The conditions noted are these: read at 450 nm. On the technique in general: In an ELISA, binding on a coated surface is turned into a signal by an enzyme label.

For a further series, the target named is IL17A (Homo sapiens, UniProt Q16552). In words: ELISA binding assay, IL17A. Particulars: read at 450 nm.
The next series relates to HaCaT cells. In words: Cytotoxicity, CCK-8 assay. Particulars: normal and IL17RA-deficient cells, varying concentrations, 24 h. Format: cell-based, human. An outline of the steps:
(§1)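 HaCaT and NIH3T3 cells were grown in DMEM with 10% FBS at 37 °C and 5% CO2. IL17RA was knocked down with siRNA and Lipofectamine 2000, and cells were harvested 48 h post-transfection. Normal and knockdown cells were seeded at 1 × 10⁴ cells/ml and exposed to a range of test compound concentrations for 24 h. CCK-8 was added for 4 h and absorbance read at 450 nm. Mean ± SEM, ≥3 independent experiments.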

The test system of a further series is NIH3T3 cells. Description: Cytotoxicity, CCK-8 assay. Format: cell-based, murine. Particulars: NIH3T3, normal and IL17RA-deficient cells, varying concentrations, 24 h. An outline of the steps: as §1
The conditions of series [1]: patients, long-term studies; cited from earlier work.
Series [2] concerns the target T3, Human IL17RA protein (human, UniProt Q96F46 33-320). In words: SPR. In general terms: SPR reads the build-up and loss of mass on a sensor chip optically.
For series [3], the target named is T3, Human IL17RA protein. Description: MST.

Chain of IL17A (Q16552 24-155, species assumed): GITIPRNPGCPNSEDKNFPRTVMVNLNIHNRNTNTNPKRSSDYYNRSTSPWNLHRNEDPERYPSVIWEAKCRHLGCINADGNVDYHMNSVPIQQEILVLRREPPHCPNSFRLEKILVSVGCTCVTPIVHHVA

Consider ASPVIYHL-NH2 [AL-8(0)], for which the “Cytotoxicity (cell viability, CCK-8)” value in the series on RAW264.7 cells, in the series with THP-1 cells, in the series with HaCaT cells and with NIH3T3 cells was “not directly cytotoxic” each time. The “EC50 for binding to IL17RC” value on IL17RC was “no measurable”. In addition, the “EC50 for binding to IL17F” value on IL17F was “no measurable”. The “EC50 for binding to IL17A” value at IL17A is on record as “no measurable”.

Take Ixekizumab: in [1], the Immunogenicity entry is given as “variable immunogenicity”.

Regarding Secukinumab, the ADA incidence rate in series [1] is below 1%.

Turning to ASPVIYHL-NH2 [AL-8(0)], the Kd with Human IL17RA protein [2] was found to be 83 nM; with Human IL17RA protein [3], 89 nM.
